# KCNQ1 pot = human KCNQ1 channel potentiation or activation; P51787; CHO-K1 KCNQ1, thallium flux FluxOR fluorescence; active compounds read high; B-score at 10 µM; hit rate 0.35% among 310,000;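 active means fluorescence ratio B-score, a plate-corrected score, at least three library SD, with initial intensity B-score within 5 SD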
#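 Material: CHO-K1 cells stably expressing KCNQ1. Medium: assay buffer for compound exposure, DMSO matched across wells. Reagent: K+/Tl+ depolarizing stimulus. Compound dosing: single-concentration screen. Times: 37 °C overnight plating, 90-min dark dye load, 20-min compound pretreatment. Technique: FluxOR Tl+ flux fluorescence.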
# KCNK3 block = human KCNK3 channel inhibition, primary screen; O14649; CHO-KCNK3 thallium flux, FluxOR fluorescence; active compounds read low; B-score at 10 µM; hit rate 0.84% among 340,000; AID 602410;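 active means B-score under library mean minus 4 SD, starting fluorescence ratio at most library mean plus 5 SD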;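 further: more negative B-score means stronger inhibition of thallium flux through KCNK3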
# hERG rescue = hERG (human) protection from proarrhythmic block. Q12809. CHO-hERG, FluxOR thallium flux, dofetilide IC70 present. activation (rescue from dofetilide block), less the hit threshold, % at 10 µM. hit rate 0.51% among 310,000. AID 1511;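 active means activation above the mean of controls blocked by dofetilide plus 5 SD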;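 further: thallium influx through hERG after potassium depolarization seen as dye fluorescence rise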
# KCNK9 block = inhibitors of human KCNK9 two-pore domain potassium channel; Q9NPC2; HEK293 KCNK9, FluxOR thallium flux fluorescence; active compounds read low; hit rate 1.2% among 310,000; B-score at 10 µM;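 active means ratio B-score over 3 SD below the library mean, with starting fluorescence within 5 SD of its mean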;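 further: negative B-score means less thallium flux so channel inhibition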
# Target sequence (Q9NPC2 whole entry, looked up, the tested form may be a part): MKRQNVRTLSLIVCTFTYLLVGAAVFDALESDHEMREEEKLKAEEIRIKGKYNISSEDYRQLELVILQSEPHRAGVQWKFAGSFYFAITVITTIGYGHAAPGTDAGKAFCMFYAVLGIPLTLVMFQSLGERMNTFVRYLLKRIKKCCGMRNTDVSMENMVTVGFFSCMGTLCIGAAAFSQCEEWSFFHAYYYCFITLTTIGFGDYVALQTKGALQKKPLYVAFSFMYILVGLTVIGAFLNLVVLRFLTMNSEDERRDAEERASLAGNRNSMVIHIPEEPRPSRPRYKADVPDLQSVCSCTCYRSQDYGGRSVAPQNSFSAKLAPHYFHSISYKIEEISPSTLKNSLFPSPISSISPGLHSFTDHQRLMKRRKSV
# Kir21 inh = inhibitors of mouse Kir2.1 inward-rectifier potassium channel; P35561; HEK293-Kir2.1, FluxOR thallium flux fluorescence; active compounds read low; hit rate 0.85% among 310,000; B-score at 10 µM;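 active means fluorescence ratio B-score at or below minus 3 SD of library scores, with starting-brightness B-score within 2 SD, cut at about -4.2 in these data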;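 further: channel flux triggered by added potassium and thallium sulfate stimulus; B-score of peak minus minimum fluorescence over baseline after thallium stimulus; more negative B-score means stronger Kir2.1 block with less thallium influx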
# KCNQ1 inh = blocks the human KCNQ1 potassium channel. CHO-K1 KCNQ1, FluxOR thallium flux fluorescence; active compounds read high. B-score at 10 µM. hit rate 1.3% among 310,000. AID 2642;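 active means compounds whose thallium flux B-score, printed positive for inhibition, exceeds three library SD while starting fluorescence stays within three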;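 further: channel opened by potassium depolarization with thallium stimulus after 20 min compound exposure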
# Numbers without * were called inactive; i = inactive; · = no result shown. Only some compounds are listed: those with a hit (about 3.7% of all), similar ones and a draw of the others.
SMILES,KCNQ1 pot,KCNK3 block,hERG rescue,KCNK9 block,Kir21 inh,KCNQ1 inh
C[n+]1c(-c2ccccc2)c2cc(N)ccc2c2ccc(N)cc21,i,i,-10,i,0.6,i
O=P(Oc1ccccc1)(Oc1ccccc1)c1ccccc1,i,i,-8,i,-5.9*,i
CCOc1ccc(-n2c(-c3ccoc3)nc3ccccc3c2=O)cc1,i,i,-13,i,0.05,i
CCOC(=O)c1cc2c(cn1)[C@@H](CCO)NC2,·,i,·,·,·,·
CCCCn1c(=O)c(C=Nc2cc([N+](=O)[O-])ccc2OC)c(O)n(CCCCl)c1=O,i,i,-4,i,0.75,i
Cc1[nH]c2ccc(OC(F)(F)F)cc2c1CCNCc1ccc(Cl)cc1,i,i,-28,i,-7.2*,i
CCC(=O)Nc1ccc(Cl)c(Cl)c1,·,i,·,·,·,·
CC(=O)OCC12CC(OC(=O)CC(C)C)C(C)=CC1OC1C(O)C(OC(C)=O)C2(C)C12CO2 (stereo unspecified),·,i,·,·,·,·
CC1=CC2OC3CC4OC(=O)C=CC=CC(=O)OCCC(C)C(O)C(=O)OCC2(CC1O)C4(C)C31CO1 (stereo unspecified),·,i,·,·,·,·
COc1cccc(NP2(=O)OCC(C)([N+](=O)[O-])CO2)c1 (stereo unspecified),·,i,·,·,·,·
CCc1nn(CC(=O)N2CCC3(CC2)OCCO3)c(=O)c2cc3ccccc3n12,i,i,-4,i,-0.47,i
C[C@H]1CCCC(=O)CCC/C=C/c2cc(O)cc(O)c2C(=O)O1,i,i,-14,i,-4.4*,i
COc1ccc(/C=C/C=C2C(=O)NC(=S)NC2=O)cc1,·,i,·,·,·,·
Cc1ccc(OCC(=O)N2CCCC(N3CCN(c4ccc(F)cc4)CC3)C2)cc1 (stereo unspecified),i,i,-15,i,1,i
Cn1cccc1C1CCCN1CC(=O)Nc1ccc(C#N)c(Cl)c1 (stereo unspecified),·,i,·,·,·,·
Brc1ccc2c(c1)C(OC1CN3CCC1CC3)c1ccccc1CS2 (stereo unspecified),i,i,-17,i,-8.9*,i
CC1(C)C(=O)CCC2C1=CCC1C2CCC2(C)C(O)CCC12 (stereo unspecified),·,i,·,·,·,·
CCn1c(=O)n(CC)c2cc([N+](=O)[O-])c(N3CCNCC3)cc21,i,i,-4,i,2,i
O=S(=O)(c1ccc(Cl)cc1)N1CCCCC1c1cccnc1 (stereo unspecified),i,i,-5,i,-9*,i
O=C1NC(=O)N(c2ccc3c(c2)OCO3)C(=O)/C1=C/c1ccc(N2CCCCC2)o1,i,i,-19,-7.7*,-4.3*,6*
CCOC(=O)c1c(-n2c(C)cc(C=C3C(=O)NC(=S)NC3=O)c2C)sc2c1CCCC2,i,i,-17,i,-4.8*,i
Cc1cccc(NP(=O)(Oc2ccccc2F)Oc2ccccc2F)c1,i,i,-27,-7.2*,-1,i
Cc1ccccc1N1C(=O)NC(=O)/C(=C/c2ccc(N3CCOCC3)o2)C1=O,i,i,-22,i,-3.5,6*
COc1ccc(O)c(CN2CCCC(C(=O)c3sccc3C)C2)c1 (stereo unspecified),i,i,-27,i,-2.5,i
c1ccc(-c2cc(-c3ccccc3)[n+](-c3ccccc3)c(-c3ccccc3)c2)cc1,i,-10*,-35,i,-6.4*,13*
SMILES,KCNQ1 pot,KCNK3 block,hERG rescue,KCNK9 block,Kir21 inh,KCNQ1 inh
CCOc1cccc(CNCCc2c(C)[nH]c3ccc(OC(F)(F)F)cc23)c1O,i,i,-21,i,-13*,12*
Cc1ccccc1CN1CCN(Cc2ccccc2)CC1,i,i,-6,i,-4.7*,i
Clc1ccc(C[n+]2c(-c3ccccc3)cc(-c3ccccc3)cc2-c2ccccc2)cc1,i,i,-36,-8.3*,-13*,13*
O=P(Nc1cccc(Cl)c1)(Oc1ccccc1)Oc1ccccc1,i,i,-49,-7.6*,-0.01,6*
CC1=CC2/C=C(\C)CCC(O)C(O)/C=C/C(=O)C23C(=O)NC(CC(C)C)C3C1C (stereo unspecified),10*,i,-12,i,-7.1*,i
O=[N+]([O-])c1cc(F)c(N2CCCC2)cc1Br,i,i,-8,i,-1.3,6*
CC(C)n1c(O)c(C2c3cc(Cl)ccc3Oc3[nH]c(=O)n(C(C)C)c(=O)c32)c(=O)[nH]c1=O (stereo unspecified),i,i,-24,i,-4.3*,i
CN1C(=O)C(=Cc2ccc(N3CCCCCC3)o2)C(=O)N(C)C1=S,·,i,·,·,·,·
O=C1NC(=O)N(c2cccc(Cl)c2)C(=O)/C1=C\c1ccc(Sc2nc3ccccc3[nH]2)o1,i,i,-10,i,-4.8*,i
O=C1NC(=S)N(c2ccccc2F)C(=O)/C1=C\c1cccs1,i,i,22*,i,1.1,i
CCn1c(O)c(C=Nc2ccc(N3CCOCC3)cc2)c(=O)n(CC)c1=S,i,i,-19,i,-0.69,7*
Clc1cccc(CNCCc2ccc3c(c2)OCO3)c1,i,i,-8,i,0.85,i
CN(C)CCN(C(=O)COc1ccc(Cl)cc1)c1nc2cc3c(cc2s1)OCO3,i,i,-7,i,0.42,i
CC(NCc1ccccc1C(F)(F)F)C(O)c1ccccc1 (stereo unspecified),i,i,-5,i,1.6,i
CCOP(=O)(C#CC(C)(C)C)C(O)(c1ccccc1)C(F)(F)F (stereo unspecified),i,i,-15,i,-4.3*,i
COc1ccccc1N1CCN(CCc2ccccc2)CC1,i,i,-6,i,2,i
CCCCn1c(O)c(C(=O)/C=C/c2c[nH]c3ccccc23)c(=O)[nH]c1=O,i,i,-13,i,-11,i
Cc1cc(C)c2c(ccc3cccc[n+]32)c1,i,i,-14,i,0.25,i
Cc1ccc(C)c(OCc2cc(C(=O)N3C[C@H]4C[C@@H](C3)c3cccc(=O)n3C4)no2)c1,i,i,-5,i,0.01,i
COC(=O)C1=C(c2ccc(F)cc2OCc2ccccc2)C[C@@H]2CC[C@H]1N2C(=O)NCCN1CCOCC1,·,i,·,·,·,·
O=c1c2cc(Br)ccc2[nH]c(=S)n1-c1ccccc1,i,i,37*,i,0.41,i
CCN(CC(=O)Nc1ccc(C#N)c(Cl)c1)CC(=O)NC(C)(C)C,i,i,-2,i,-2.4,i
Cc1ccc(/C=C2\C(=O)NC(=S)N(c3ccc(F)cc3)C2=O)s1,i,i,11*,i,-1.7,i
O=c1[nH]c(=S)n(C2CC2)c(O)c1C=NCCN1CCOCC1,i,i,-12,i,-0.87,i

# From PubChem
